In PubChem BioAssay:
Active and inactive are the calls of the source.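 Rule for the calls, unless noted: active = NADPH fluorescence slope more negative than the mean of all samples by about 3 SD, 99.7% confidence; inactive = the rest.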

Key:
[1] = inhibitors of TNFa-induced NFkB p65 translocation, primary screen, imaging, HUVEC, MLSMR starter and 10KST1 sets (AID 438;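 active = inhibition above 20% together with a positive visual image hit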;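 note: compound added about 3h40 before a 20 min TNFalpha stimulation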;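 for inhibition: signal is the nuclear over cytoplasmic p65 intensity ratio per well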); conditions: HUVEC TNFa-induced p65 nuclear translocation; cell count: measured here: nuclei count (cytotoxicity indicator), at 2.08 µM; inhibition: at 2 µM, stronger effect = higher value, 0% TNFa-plus-vehicle, 100% no-TNFa wells
[2] = reduction of polyQ htt aggregates in cells – imaging, exon1htt(103Q)mCFP cells, high-content imaging, primary screen (AID 483;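 active = visual image review flags a hit and inhibition of aggregation exceeds 20%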;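 note: compound exposure lasted 3 days before fixation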;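 for nuclei count: percent of the per-plate median nuclei count of sample wells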); conditions: exon1htt(103Q)mCFP cell line, aggregate imaging, at 2 µM; inhibition of aggregation: stronger effect = higher value; nuclei count: measured here: cell count, toxicity
[3] = endothelial E-selectin expression blockers – imaging, HUVEC, immunofluorescence, MLSMR starter and 10KST1 sets, primary screen (AID 487;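 active = visually confirmed hit in the image check and inhibition above 20%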;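 for inhibition: signal is fraction of cell area covered by stained E-selectin grains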;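 for nuclei count: 100% = median nuclei count of all wells on the same plate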); conditions: HUVEC TNFalpha-induced E-selectin immunofluorescence imaging, at 2 µM; inhibition: stronger effect = higher value; nuclei count: measured here: cell number, toxicity
[4] = molecular target: Voltage-gated potassium channel subunit beta-2 (Rattus norvegicus) (UniProt P62483); assay: inhibitors of rat Kvbeta2 reductase activity – biochemical, NADPH fluorescence, primary screen (AID 622;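 active = fluorescence slope higher than the sample average by over 3 SD, cut at about -0.22 in these data, passing the limit was not always enough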;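 note: slope of raw intensity against log time taken from 70 to 1610 s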); conditions: recombinant KvBeta, 4-cyanobenzaldehyde reduction, at 10 µM, stronger effect = higher value
[5] = molecular target: Voltage-gated potassium channel subunit beta-2 (Rattus norvegicus) (UniProt P62483); assay: enhancers of rat Kvbeta2 NADPH turnover – biochemical, NADPH fluorescence, primary screen (AID 623); conditions: Recombinant KvBeta, NADPH fluorescence decrease slope, 10 min; at 10 µM; stronger effect = lower value;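 note: fluorescence intensity change per second fitted from 20 to 320 s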
[6] = molecular target: Muscarinic acetylcholine receptor M4 (Homo sapiens) (UniProt P08173); assay: M4-linked GIRK flux change, two-sided – cell-based, HEK293 M4/GIRK, thallium flux, BTC-AM, M4 allosteric agonist project, primary screen (AID 625;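 active = fluorescence slope after compound addition differing from the mean of all tested samples at 99.7% confidence, mostly higher but some lower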;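 note: thallium influx through GIRK channels coupled to M4 in HEK293 cells with BTC-AM dye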); conditions: at 10 µM, actives lie on both sides
Procedure, shortened: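 System: HEK293 cells with M4 receptor and GIRK channels | Incubation: Cells overnight at 37 °C, BTC-AM loading 1 h, reads 2 min total | Technique: Kinetic BTC-AM fluorescence sampled at 1 Hz, 10 s pre-addition baseline | Measure: Post-addition slope, 15–24 s, of baseline-normalized fluorescence | Control set: Carbachol positive, DMSO negative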

[7] = blockers of RIG-like receptor reporter activation – cell-based, Sendai virus stimulus, luciferase, 10K MLSCN set, TLR/RLR signaling modifier project, primary screen (AID 602276;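 active = inhibition at or above 50% at 10 µM; inactive = inhibition below 50%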;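 note: firefly luciferase from ISG56 promoter only with Renilla not read in this screen; 0% = Sendai virus plus DMSO and 100% = medium plus DMSO without virus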); conditions: HEK293 RL24 IRF3 luciferase reporter, at 10 µM, stronger effect = higher value
[8] = TLR3 IRF3 reporter activation blockers – cell-based, poly I:C stimulus, luciferase, 10K MLSCN set, primary screen (AID 602277;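 active = inhibition of the reporter signal at or above 50%; inactive = inhibition below 50%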); conditions: HEK293-TLR3 RL24 IRF3 luciferase reporter, at 10 µM, stronger effect = higher value

Sequence of Voltage-gated potassium channel subunit beta-2 (Rattus norvegicus) (P62483 whole entry, looked up): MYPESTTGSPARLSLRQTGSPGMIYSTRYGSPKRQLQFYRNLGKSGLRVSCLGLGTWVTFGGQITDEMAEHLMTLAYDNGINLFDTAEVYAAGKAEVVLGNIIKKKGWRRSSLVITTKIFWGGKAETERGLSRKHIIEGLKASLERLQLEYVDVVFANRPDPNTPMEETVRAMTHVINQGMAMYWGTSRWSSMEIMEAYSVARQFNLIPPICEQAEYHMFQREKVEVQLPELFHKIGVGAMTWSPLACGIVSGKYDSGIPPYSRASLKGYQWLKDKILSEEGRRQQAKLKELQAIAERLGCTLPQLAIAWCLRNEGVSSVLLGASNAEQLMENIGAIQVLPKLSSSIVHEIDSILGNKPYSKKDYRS
Sequence of Muscarinic acetylcholine receptor M4 (Homo sapiens) (P08173 whole entry, looked up): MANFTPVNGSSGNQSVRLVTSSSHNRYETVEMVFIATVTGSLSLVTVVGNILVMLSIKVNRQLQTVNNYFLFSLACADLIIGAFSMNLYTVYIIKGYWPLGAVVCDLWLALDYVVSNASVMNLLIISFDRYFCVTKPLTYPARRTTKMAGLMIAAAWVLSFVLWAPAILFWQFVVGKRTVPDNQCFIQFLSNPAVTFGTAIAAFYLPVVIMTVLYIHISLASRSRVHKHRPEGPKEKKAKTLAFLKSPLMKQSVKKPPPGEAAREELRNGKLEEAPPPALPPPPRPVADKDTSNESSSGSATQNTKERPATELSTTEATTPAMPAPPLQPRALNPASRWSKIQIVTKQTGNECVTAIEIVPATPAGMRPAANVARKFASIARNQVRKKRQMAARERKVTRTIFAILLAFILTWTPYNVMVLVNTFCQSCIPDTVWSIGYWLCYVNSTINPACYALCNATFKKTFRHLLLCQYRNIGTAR

Row | SMILES | cell count [1] | inhibition [1] | inhibition of aggregation [2] | nuclei count [2] [%] | inhibition [3] | nuclei count [3] [%] | fluorescence slope [4] | NADPH fluorescence slope [5] | fluorescence slope [6] | inhibition [7] | inhibition [8]
1 | c1ccc(Cn2nnnc2C(c2ccccn2)N2CCOCC2)cc1 (stereo not drawn) | 485 | 2.1% (inactive) | -13% (inactive) | 81.4 | -85.1% (inactive) | 116 | -0.577 (inactive) | -4.9e-05 (inactive) | 0.00747 (inactive) | -6.48% (inactive) | 2.75% (inactive)
2 | CC(C)(C)n1nnnc1C(c1cccc(C#N)c1)N1CCC(Cc2ccccc2)CC1 (stereo not drawn) | 613 | -13.9% (inactive) | 30.1% (inactive) | 81.1 | -8% (inactive) | 128 | -0.571 (inactive) | -3.4e-05 (inactive) | 0.00477 (inactive) | 25.2% (inactive) | 36.8% (inactive)
3 | CSc1ccccc1C(=O)NC1CC2CCC1C2 (stereo not drawn) | 246 | 4.5% (inactive) | 13.1% (inactive) | 93.5 | 15.4% (inactive) | 91.1 | -0.535 (inactive) | -1.1e-05 (inactive) | 0.00469 (inactive) | 24.1% (inactive) | 24.1% (inactive)
4 | Cc1cc(C)c2nc(N)sc2c1 | 615 | 6.3% (inactive) | 31.1% (inactive) | 67.2 | 16% (inactive) | 107 | -0.281 (inactive) | -1.5e-05 (inactive) | 0.00618 (inactive) | -28.1% (inactive) | -46.7% (inactive)
5 | CCOc1ccccc1NC(=O)C1CCCN(C(=O)NCc2ccccc2)C1 (stereo not drawn) | 684 | -7.7% (inactive) | -15.4% (inactive) | 114 | -96.5% (inactive) | 106 | -0.448 (inactive) | 8e-05 (inactive) | 0.00645 (inactive) | 5.61% (inactive) | -20.5% (inactive)
6 | CCc1nccn1S(=O)(=O)c1ccc2ccc(C)cc2c1 | 319 | -8.5% (inactive) | -4.1% (inactive) | 104 | -60.6% (inactive) | 112 | -0.512 (inactive) | 1.6e-05 (inactive) | 0.00461 (inactive) | -9.41% (inactive) | -15.4% (inactive)
7 | O=C(NCc1ccco1)C1CC(=O)N(c2ccc(F)cc2)C1 (stereo not drawn) | 375 | 3.6% (inactive) | -0.9% (inactive) | 97.4 | -34.5% (inactive) | 124 | -0.593 (inactive) | -2e-05 (inactive) | 0.00568 (inactive) | 3.07% (inactive) | 12% (inactive)
8 | COCCn1c(=O)[nH]c2cc(C(=O)NCc3cccnc3)ccc2c1=O | 744 | 3.8% (inactive) | 7.4% (inactive) | 93.8 | 56.4% (active) | 102 | -0.302 (inactive) | -4.8e-05 (inactive) | 0.00755 (inactive) | 10.8% (inactive) | 13.4% (inactive)
9 | COc1ccc(CN(C(=O)c2ccccc2OC)C2CCS(=O)(=O)C2)cc1 (stereo not drawn) | 452 | 2.2% (inactive) | 23% (inactive) | 75 | 13.1% (inactive) | 109 | -0.58 (inactive) | -7.5e-05 (inactive) | 0.00303 (inactive) | 14.2% (inactive) | 23.7% (inactive)
10 | Cc1cc(NC(=O)CSc2ccc3nnc(-c4cccc(F)c4)n3n2)no1 | 619 | -13.6% (inactive) | 10.1% (inactive) | 125 | -55.4% (inactive) | 107 | -0.266 (inactive) | 1e-08 (inactive) | 0.00544 (inactive) | -1.23% (inactive) | -7.4% (inactive)
11 | CCOC(=O)c1cnc(-n2nc(C)cc2C)nc1Nc1cccc(C(C)=O)c1 | 634 | -25.9% (inactive) | -14% (inactive) | 104 | 15.1% (inactive) | 111 | -0.567 (inactive) | -1.4e-05 (inactive) | 0.00544 (inactive) | -13.6% (inactive) | -13% (inactive)
12 | CCOC(=O)c1c(C)oc2c1c(C=NCc1ccccn1)c(O)c1ccccc12 | 738 | 4.7% (inactive) | 7.3% (inactive) | 84.9 | -112% (inactive) | 124 | -0.322 (inactive) | -2.5e-05 (inactive) | 0.00123 (inactive) | 8.4% (inactive) | 29.2% (inactive)
13 | O=c1c2ccccc2nnn1CSc1nc2cc(Cl)ccc2c(=O)n1Cc1ccco1 | 386 | 12.2% (inactive) | 7.5% (inactive) | 76 | -101% (inactive) | 113 | -0.56 (inactive) | -5e-05 (inactive) | 0.00813 (inactive) | -18.1% (inactive) | -12.2% (inactive)
14 | COc1ccc(-c2noc(CCC(=O)NCCCN3CCC(Cc4ccccc4)CC3)n2)cc1 | 335 | 7.8% (inactive) | 2% (inactive) | 94 | -46.3% (inactive) | 108 | -0.547 (inactive) | -2.4e-05 (inactive) | 0.00434 (inactive) | 3.44% (inactive) | -1.77% (inactive)
15 | CCOC(=O)NC(c1ccccc1)C1CCCCC1=O (stereo not drawn) | 486 | -3.4% (inactive) | -0.1% (inactive) | 103 | -25.5% (inactive) | 105 | -0.565 (inactive) | 1e-05 (inactive) | 0.00674 (inactive) | 14.4% (inactive) | 18.4% (inactive)
16 | C=CCN(CC=C)C(=O)CN1C(=O)c2ccccc2C1=O | 356 | 0.2% (inactive) | 27.5% (inactive) | 83.2 | -103% (inactive) | 117 | -0.572 (inactive) | -1.3e-05 (inactive) | 0.0065 (inactive) | 19.9% (inactive) | 22.1% (inactive)
17 | CCc1ncc(C(O)c2cccc(OC)c2OC)n1C (stereo not drawn) | 335 | 2.8% (inactive) | 7.4% (inactive) | 96.1 | 17.7% (inactive) | 126 | -0.451 (inactive) | -2.7e-05 (inactive) | 0.00484 (inactive) | 23.2% (inactive) | 24% (inactive)
18 | O=C(CCC(=O)N1CCN(S(=O)(=O)c2ccccc2)CC1)c1cccs1 | 633 | -1.3% (inactive) | -22.1% (inactive) | 102 | -176% (inactive) | 153 | -0.568 (inactive) | -7e-05 (inactive) | 0.00592 (inactive) | -5.43% (inactive) | -3.56% (inactive)
19 | Cc1nc(SCC#N)c2c(C)c(C)sc2n1 | 818 | -4.3% (inactive) | -3.4% (inactive) | 101 | -84.3% (inactive) | 118 | -0.551 (inactive) | -2.7e-05 (inactive) | 0.00593 (inactive) | 10.7% (inactive) | -9.75% (inactive)
20 | CCOc1cccc(C(=O)Nc2cccc(-c3nc4ncccc4o3)c2C)c1 | 333 | 3.3% (inactive) | 10.5% (inactive) | 103 | -46.8% (inactive) | 108 | -0.545 (inactive) | -3e-05 (inactive) | 0.00572 (inactive) | 11.9% (inactive) | -11.2% (inactive)
21 | CC(C)(C)SCCNC(=O)COc1ccccc1 | 368 | -2.3% (inactive) | 16.8% (inactive) | 91.5 | -16.9% (inactive) | 110 | -0.32 (inactive) | -4.6e-05 (inactive) | 0.00624 (inactive) | 1.01% (inactive) | -18% (inactive)
22 | COc1ccc(-c2cnc(SCC(=O)Nc3ccc4c(c3)OCO4)n2Cc2ccco2)cc1 | 450 | 17.8% (inactive) | -8.7% (inactive) | 105 | -1.8% (inactive) | 110 | -0.5 (inactive) | -2.5e-05 (inactive) | 0.00501 (inactive) | 2.4% (inactive) | 36.8% (inactive)
23 | CCN(CC)c1ccc(CNc2ccc(Br)cn2)cc1 | 388 | -2.4% (inactive) | -13.8% (inactive) | 101 | -74.6% (inactive) | 122 | -0.546 (inactive) | -0.000144 (inactive) | 0.00212 (inactive) | -41.1% (inactive) | -92.7% (inactive)
24 | CC(C)CNC(=O)c1ccccc1NC(=O)CN(c1ccc2c(c1)OCCO2)S(C)(=O)=O | 330 | 6% (inactive) | -12.9% (inactive) | 97.5 | -0.7% (inactive) | 105 | -0.574 (inactive) | 2.6e-05 (inactive) | 0.00389 (inactive) | 0.301% (inactive) | 0.167% (inactive)
25 | CCCOc1nc(N)c(C#N)c(-c2ccccc2F)c1C#N | 359 | 1.2% (inactive) | 10.7% (inactive) | 98.5 | -22.8% (inactive) | 99.6 | -0.547 (inactive) | 2.2e-05 (inactive) | 0.00463 (inactive) | 9.25% (inactive) | 14% (inactive)
26 | COc1cccc(OC)c1C(=O)N1CCOCC1 | 505 | -7.7% (inactive) | 7.2% (inactive) | 103 | -105% (inactive) | 126 | -0.536 (inactive) | -3.1e-05 (inactive) | 0.00602 (inactive) | 17.5% (inactive) | 25.3% (inactive)
27 | COC(=O)c1ccc(NC(=O)CN2C(=O)CSC2=O)cc1 | 454 | 3.1% (inactive) | -17.9% (inactive) | 113 | -41% (inactive) | 109 | -0.404 (inactive) | -3e-05 (inactive) | 0.00594 (inactive) | 7.22% (inactive) | 10.7% (inactive)
28 | Cc1ccccc1NC(=O)C1Cc2ccccc2C(=O)O1 (stereo not drawn) | 193 | -5.8% (inactive) | -4.8% (inactive) | 76.3 | 20.2% (inactive) | 79.8 | -0.529 (inactive) | -3.3e-05 (inactive) | 0.00563 (inactive) | -9.01% (inactive) | -31.6% (inactive)
